Common to all, as to assay type: ADME, organism-based, Macaca mulatta
The nature of data set [1]: Drug level in normal rhesus monkey white matter assessed as standard uptake value at 152.9 MBq, iv after 22.5 mins by microPET. Particulars: in vivo, 0.375 h.
Data set [2] can be described thus: Drug level in normal rhesus monkey white matter assessed as standard uptake value at 152.9 MBq, iv after 27.5 mins by microPET. Conditions: in vivo.
Data set [3] in a line: Drug level in normal rhesus monkey white matter assessed as standard uptake value at 152.9 MBq, iv after 2.5 mins by microPET. Particulars: in vivo.
The nature of data set [4]: Drug level in normal rhesus monkey frontal cortex assessed as standard uptake value at 152.9 MBq, iv after 57.5 mins by microPET. Conditions: in vivo. An outline of the steps: (§1)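 Single normal rhesus monkey; tracer given iv via the vena saphena, 1 day apart from the other tracer injections. Dynamic μPET ran 90 min (5×60 s, 5×120 s, 9×300 s, 3×600 s). Images were reconstructed by filtered back projection with a RAMP filter. Regional time-activity curves were expressed as SUV.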

The nature of data set [5]: Drug level in normal rhesus monkey frontal cortex assessed as standard uptake value at 152.9 MBq, iv after 4.5 mins by microPET. Particulars: in vivo, 0.075 h. An outline of the steps:
as §1

A short description of data set [6]: Drug level in normal rhesus monkey white matter assessed as standard uptake value at 152.9 MBq, iv after 1.5 mins by microPET. Particulars: in vivo, 0.025 h.
The nature of data set [7]: Drug level in normal rhesus monkey pons assessed as standard uptake value at 152.9 MBq, iv after 27.5 mins by microPET. Conditions: in vivo.
Data set [8] in a line: Drug level in normal rhesus monkey parietal cortex assessed as standard uptake value at 152.9 MBq, iv after 22.5 mins by microPET. Particulars: in vivo, 0.375 h.
Data set [9] in a line: Drug level in normal rhesus monkey parietal cortex assessed as standard uptake value at 152.9 MBq, iv after 32.5 mins by microPET. Conditions: in vivo.
Data set [10] can be described thus: Drug level in normal rhesus monkey cerebellum assessed as standard uptake value at 109.4 MBq, iv after 105 mins by microPET. Conditions: in vivo, 1.75 h.
Data set [11] can be described thus: Drug level in normal rhesus monkey thalamus assessed as standard uptake value at 109.4 MBq, iv after 129 mins by microPET. Particulars: in vivo, 2.15 h.
Data set [12] in a line: Drug level in normal rhesus monkey thalamus assessed as standard uptake value at 109.4 MBq, iv after 0.125 mins by microPET. Particulars: in vivo, 7 s.
The nature of data set [13]: Drug level in normal rhesus monkey thalamus assessed as standard uptake value at 109.4 MBq, iv after 0.875 mins by microPET. Particulars: in vivo, 52 s.
A short description of data set [14]: Drug level in normal rhesus monkey thalamus assessed as standard uptake value at 109.4 MBq, iv after 52.5 mins by microPET. Particulars: in vivo, 0.875 h.
Data set [15] is described as follows: Drug level in normal rhesus monkey parietal cortex assessed as standard uptake value at 109.4 MBq, iv after 6.5 mins by microPET. Particulars: in vivo.
Data set [16] is described as follows: Drug level in normal rhesus monkey pons assessed as standard uptake value at 109.4 MBq, iv after 123 mins by microPET. Conditions: in vivo, 2.05 h.
A short description of data set [17]: Drug level in normal rhesus monkey frontal cortex assessed as standard uptake value at 96.3 MBq, iv after 145 mins by microPET. Conditions: in vivo.
The nature of data set [18]: Drug level in normal rhesus monkey white matter assessed as standard uptake value at 96.3 MBq, iv after 22.5 mins by microPET. Conditions: in vivo, 0.375 h.
Data set [19] is described as follows: Drug level in normal rhesus monkey parietal cortex assessed as standard uptake value at 96.3 MBq, iv after 165 mins by microPET. Particulars: in vivo, 2.75 h.
A short description of data set [20]: Drug level in normal rhesus monkey pons assessed as standard uptake value at 96.3 MBq, iv after 47.5 mins by microPET. Conditions: in vivo.
Data set [21] in a line: Drug level in normal rhesus monkey frontal cortex assessed as standard uptake value at 96.3 MBq, iv after 1.5 mins by microPET. Conditions: in vivo, 0.025 h.
Data set [22] can be described thus: Drug level in normal rhesus monkey pons assessed as standard uptake value at 96.3 MBq, iv after 57.5 mins by microPET. Particulars: in vivo.
A short description of data set [23]: Drug level in normal rhesus monkey cerebellum assessed as standard uptake value at 96.3 MBq, iv after 125 mins by microPET. Conditions: in vivo. An outline of the steps:
(§2)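 One normal rhesus monkey, each tracer given iv via the vena saphena (81.2, 96.3 or 109.4 MBq), with 1 day between tracer injections. Dynamic brain μPET over 180 min used frames of 5 × 60 s, 5 × 120 s, 9 × 300 s and 12 × 600 s. Images were reconstructed by filtered back projection with a RAMP filter. Regional time-activity curves were expressed as SUV.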

Data set [24] can be described thus: Drug level in normal rhesus monkey white matter assessed as standard uptake value at 96.3 MBq, iv after 165 mins by microPET. Particulars: in vivo, 2.75 h.
A short description of data set [25]: Drug level in normal rhesus monkey white matter assessed as standard uptake value at 96.3 MBq, iv after 8 mins by microPET. Conditions: in vivo.
Data set [26] can be described thus: Drug level in normal rhesus monkey frontal cortex assessed as standard uptake value at 96.3 MBq, iv after 2.5 mins by microPET. Conditions: in vivo.
The nature of data set [27]: Drug level in normal rhesus monkey pons assessed as standard uptake value at 96.3 MBq, iv after 125 mins by microPET. Conditions: in vivo.
A short description of data set [28]: Drug level in normal rhesus monkey white matter assessed as standard uptake value at 81.2 MBq, iv after 2.5 mins by microPET. Conditions: in vivo.
A short description of data set [29]: Drug level in normal rhesus monkey parietal cortex assessed as standard uptake value at 81.2 MBq, iv after 57.5 mins by microPET. Particulars: in vivo.
Data set [30] in a line: Drug level in normal rhesus monkey thalamus assessed as standard uptake value at 81.2 MBq, iv after 8 mins by microPET. Conditions: in vivo.
Data set [31] in a line: Drug level in normal rhesus monkey pons assessed as standard uptake value at 81.2 MBq, iv after 175 mins by microPET. Particulars: in vivo.
Data set [32] in a line: Drug level in normal rhesus monkey frontal cortex assessed as standard uptake value at 81.2 MBq, iv after 27.5 mins by microPET. Conditions: in vivo.
Data set [33] in a line: Drug level in normal rhesus monkey white matter assessed as standard uptake value at 81.2 MBq, iv after 155 mins by microPET. Particulars: in vivo.
The nature of data set [34]: Drug level in normal rhesus monkey cerebellum assessed as standard uptake value at 81.2 MBq, iv after 85 mins by microPET. Particulars: in vivo. The procedure, abridged:
as §2

A short description of data set [35]: Drug level in normal rhesus monkey pons assessed as standard uptake value at 81.2 MBq, iv after 17.5 mins by microPET. Conditions: in vivo.
The nature of data set [36]: Drug level in normal rhesus monkey parietal cortex assessed as standard uptake value at 81.2 MBq, iv after 47.5 mins by microPET. Particulars: in vivo.
Data set [37] in a line: Drug level in normal rhesus monkey thalamus assessed as standard uptake value at 81.2 MBq, iv after 0.5 mins by microPET. Conditions: in vivo.
Data set [38] in a line: Drug level in normal rhesus monkey cerebellum assessed as standard uptake value at 81.2 MBq, iv after 165 mins by microPET. Particulars: in vivo, 2.75 h. An outline of the steps: as §2
A short description of data set [39]: Drug level in normal rhesus monkey frontal cortex assessed as standard uptake value at 81.2 MBq, iv after 42.5 mins by microPET. Particulars: in vivo.
Data set [40] in a line: Drug level in normal rhesus monkey white matter assessed as standard uptake value at 81.2 MBq, iv after 145 mins by microPET. Conditions: in vivo.

On to `[11CH3]Nc1ccc(-c2nc3ccc(O)cc3s2)cc1` [PITTSBURGH COMPOUND B], for which the SUV came to 1.229 in [1]; 1.209 in [2]; 0.752 in data set [3]; 0.692 in data set [4]; 2.11 in data set [5]; 0.292 in [6]. Besides, the SUV in [7] amounted to 1.583; in [8] it was 1.453; in [9] it was 1.081.

Take `Nc1ccc2nc(-c3ccc([18F])cc3)sc2c1`: the SUV in data set [10] is 2.5; in [11] it was 4.43; in data set [12] it was 0; in [13] it was 2.43; in data set [14], 5.41; in data set [15] it was 5.31. The SUV in data set [16] amounted to 4.99.

For `CN(C)c1ccc2nc(-c3ccc([18F])cc3)sc2c1`, the SUV in [17] stood at 1.44; in data set [18], 1.3; in data set [19], 1.18; in data set [20] it was 1.84; in [21], 1.43; in [22], 1.95. The SUV in data set [23] is 0.9; in data set [24], 1.55; in data set [25], 1.16; in [26], 1.8; in [27], 1.88.

As for `CNc1ccc2nc(-c3ccc([18F])cc3)sc2c1`, the SUV in [28] is 2.607; in [29], 3.575; in data set [30], 4.734; in data set [31], 5.471; in [32], 5.784; in data set [33], 4.236. The SUV in [34] is 1.864; in [35], 5.124; in data set [36] it was 3.676; in data set [37], 0.855; in data set [38], 1.585; in data set [39], 5.476. In data set [40], the SUV stood at 3.888.

These data come from ChEMBL document CHEMBL1154674, “Synthesis and evaluation of three 18F-labeled aminophenylbenzothiazoles as amyloid imaging agents” (J Med Chem, 2009).
